Data on 15 compounds can be found in ChEMBL document CHEMBL1158167, “Synthesis, binding properties and receptor docking of 4-halo-6-[2-(4-arylpiperazin-1-yl)ethyl]-1H-benzimidazoles, mixed ligands of D2 and 5-HT1A receptors” (Eur J Med Chem, 2008).

Some results are limits rather than exact numbers.

Chain of D(1A) dopamine receptor (Q95136 whole entry): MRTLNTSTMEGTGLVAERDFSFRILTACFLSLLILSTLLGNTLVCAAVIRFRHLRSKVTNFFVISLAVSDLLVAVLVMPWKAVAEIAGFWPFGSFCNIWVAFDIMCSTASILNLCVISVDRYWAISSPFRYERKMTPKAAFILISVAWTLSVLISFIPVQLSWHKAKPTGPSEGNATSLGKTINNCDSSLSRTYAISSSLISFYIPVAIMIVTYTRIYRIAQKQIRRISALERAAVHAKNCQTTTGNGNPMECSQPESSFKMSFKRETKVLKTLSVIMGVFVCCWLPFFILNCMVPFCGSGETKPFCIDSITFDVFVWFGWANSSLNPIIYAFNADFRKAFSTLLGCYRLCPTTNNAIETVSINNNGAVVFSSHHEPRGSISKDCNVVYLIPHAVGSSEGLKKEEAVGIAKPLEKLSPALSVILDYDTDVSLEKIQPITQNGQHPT
Chain of D(2) dopamine receptor (P20288 whole entry): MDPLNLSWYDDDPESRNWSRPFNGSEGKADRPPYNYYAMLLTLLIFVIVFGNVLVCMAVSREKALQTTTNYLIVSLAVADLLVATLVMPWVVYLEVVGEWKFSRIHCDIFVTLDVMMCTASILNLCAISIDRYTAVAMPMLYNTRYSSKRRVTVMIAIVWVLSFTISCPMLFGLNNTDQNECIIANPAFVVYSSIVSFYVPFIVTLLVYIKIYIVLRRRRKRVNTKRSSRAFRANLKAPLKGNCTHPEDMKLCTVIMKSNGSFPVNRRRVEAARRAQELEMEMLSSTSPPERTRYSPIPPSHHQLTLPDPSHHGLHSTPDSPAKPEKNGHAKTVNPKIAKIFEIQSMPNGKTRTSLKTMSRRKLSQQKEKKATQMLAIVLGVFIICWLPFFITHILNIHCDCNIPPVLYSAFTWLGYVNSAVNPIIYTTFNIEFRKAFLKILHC

Biological target in one experiment: not listed separately
In words: Displacement of [3H]8-OH-DPAT from 5HT1A receptor in bovine hippocampi synaptosomal membrane by liquid scintillation spectrometry. The class given is tissue-based, Bos taurus, Hippocampus. On the technique in general: Displacement assays read how much labelled ligand stays bound in the presence of the test substance.
The Ki is the dissociation constant of the complex between target and ligand, obtained from inhibition or displacement. The low end stands for a stronger hold on the target, the high end for a looser hold on the target. In the case of `FC(F)(F)c1cccc(N2CCN(CCc3cc(Br)c4nc[nH]c4c3)CC2)c1`, affinity was put at a Ki of 0.14 nM.
Same read-out and setting: the result for `Brc1cc(CCN2CCN(c3ncccn3)CC2)cc2[nH]cnc12` reads 129 nM.
Still for that read-out and setting: the result for `COc1ccccc1N1CCN(CCc2cc(Cl)c3nc[nH]c3c2)CC1` reads 5.2 nM.
The same measure, in the same setting: the result for `FC(F)(F)c1cccc(N2CCN(CCc3ccc4nc[nH]c4c3)CC2)c1` reads 33 nM.
In turn, `Clc1cc(CCN2CCN(c3ccccc3)CC2)cc2[nH]cnc12` displayed a Ki of 89.6 nM.
Still for that read-out and setting: the result for `COc1ccccc1N1CCN(CCc2ccc3nc[nH]c3c2)CC1` reads 20.3 nM.
`c1ccc(N2CCN(CCc3ccc4nc[nH]c4c3)CC2)cc1`: the affinity, expressed as Ki, was 197 nM.
The same measure, in the same setting: the result for `Brc1cc(CCN2CCN(c3ccccc3)CC2)cc2[nH]cnc12` reads 24.1 nM.
Same read-out and setting: the result for `Clc1cc(CCN2CCN(c3ncccn3)CC2)cc2[nH]cnc12` reads 530 nM; that for `c1cnc(N2CCN(CCc3ccc4nc[nH]c4c3)CC2)nc1`, above 1000 nM; that for `FC(F)(F)c1cccc(N2CCN(CCc3cc(Cl)c4nc[nH]c4c3)CC2)c1`, 20.7 nM.
`Clc1ccccc1N1CCN(CCc2cc(Br)c3nc[nH]c3c2)CC1` showed a Ki of 89.6 nM.
On the same count and under the same terms, the result for `COc1ccccc1N1CCN(CCc2cc(Br)c3nc[nH]c3c2)CC1` reads 1.4 nM.
`Clc1ccccc1N1CCN(CCc2ccc3nc[nH]c3c2)CC1`: the affinity corresponds to a Ki of 243 nM.
For `Clc1ccccc1N1CCN(CCc2cc(Cl)c3nc[nH]c3c2)CC1`, the affinity, expressed as Ki, was 45.6 nM.

A further experiment deals with D(2) dopamine receptor (Bos taurus, UniProt P20288). The experiment can be described thus: Displacement of [3H]Spiperone from dopamine D2 receptor in bovine caudate nuclei synaptosomal membrane by liquid scintillation spectrometry. The method, boiled down:
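Membranes (0.7 mg/ml protein) incubated 20 min at 37 °C with 0.2 nM [3H]spiperone and 8–10 test compound concentrations (10^-5–10^-10 M). Ketanserin […] blocks 5-HT2 sites. Nonspecific binding defined with […] (+)-butaclamol. GF/C filtration, scintillation counting. Ki; 3–4 experiments in triplicate.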
For `FC(F)(F)c1cccc(N2CCN(CCc3cc(Br)c4nc[nH]c4c3)CC2)c1`, the Ki is 5.77 nM.
The same measure, in the same setting: the result for `Brc1cc(CCN2CCN(c3ncccn3)CC2)cc2[nH]cnc12` reads 26.7 nM; that for `COc1ccccc1N1CCN(CCc2cc(Cl)c3nc[nH]c3c2)CC1`, 5.49 nM; that for `FC(F)(F)c1cccc(N2CCN(CCc3ccc4nc[nH]c4c3)CC2)c1`, 273 nM.
`Clc1cc(CCN2CCN(c3ccccc3)CC2)cc2[nH]cnc12` yielded a Ki of 84.7 nM.
The same measure, in the same setting: the result for `COc1ccccc1N1CCN(CCc2ccc3nc[nH]c3c2)CC1` reads 13.1 nM.
Still for that read-out and setting: the result for `c1ccc(N2CCN(CCc3ccc4nc[nH]c4c3)CC2)cc1` reads 138 nM; that for `Brc1cc(CCN2CCN(c3ccccc3)CC2)cc2[nH]cnc12`, 61.9 nM.
Same read-out and setting: the result for `Clc1cc(CCN2CCN(c3ncccn3)CC2)cc2[nH]cnc12` reads 550 nM.
In turn, `c1cnc(N2CCN(CCc3ccc4nc[nH]c4c3)CC2)nc1` came in with a Ki above 1000 nM.
Still for that read-out and setting: the result for `FC(F)(F)c1cccc(N2CCN(CCc3cc(Cl)c4nc[nH]c4c3)CC2)c1` reads 200 nM.
Compound `Clc1ccccc1N1CCN(CCc2cc(Br)c3nc[nH]c3c2)CC1` came in with a Ki of 84.7 nM.
`COc1ccccc1N1CCN(CCc2cc(Br)c3nc[nH]c3c2)CC1`: the affinity corresponds to a Ki of 0.56 nM.
Compound `Clc1ccccc1N1CCN(CCc2ccc3nc[nH]c3c2)CC1` returned a Ki of 59.7 nM.
Still for that read-out and setting: the result for `Clc1ccccc1N1CCN(CCc2cc(Cl)c3nc[nH]c3c2)CC1` reads 19.1 nM.

The next experiment addresses D(1A) dopamine receptor (Bos taurus, UniProt Q95136). The experiment can be described thus: Displacement of [3H]SCH23390 from dopamine D1 receptor in bovine caudate nuclei synaptosomal membrane by liquid scintillation spectrometry.
Take `FC(F)(F)c1cccc(N2CCN(CCc3cc(Br)c4nc[nH]c4c3)CC2)c1`: the Ki was above 1000 nM.
The same measure, in the same setting: the result for `Brc1cc(CCN2CCN(c3ncccn3)CC2)cc2[nH]cnc12` reads above 1000 nM; that for `COc1ccccc1N1CCN(CCc2cc(Cl)c3nc[nH]c3c2)CC1`, above 1000 nM.
The same measure, in the same setting: the result for `FC(F)(F)c1cccc(N2CCN(CCc3ccc4nc[nH]c4c3)CC2)c1` reads above 1000 nM; that for `Clc1cc(CCN2CCN(c3ccccc3)CC2)cc2[nH]cnc12`, above 1000 nM.
For `c1ccc(N2CCN(CCc3ccc4nc[nH]c4c3)CC2)cc1`, the Ki is above 1000 nM.
Take `Brc1cc(CCN2CCN(c3ccccc3)CC2)cc2[nH]cnc12`: the Ki was above 1000 nM.
The same measure, in the same setting: the result for `Clc1cc(CCN2CCN(c3ncccn3)CC2)cc2[nH]cnc12` reads above 1000 nM; that for `FC(F)(F)c1cccc(N2CCN(CCc3cc(Cl)c4nc[nH]c4c3)CC2)c1`, above 1000 nM.
On the same count and under the same terms, the result for `Clc1ccccc1N1CCN(CCc2cc(Br)c3nc[nH]c3c2)CC1` reads above 1000 nM.
`COc1ccccc1N1CCN(CCc2cc(Br)c3nc[nH]c3c2)CC1` came in with a Ki above 1000 nM.
The same measure, in the same setting: the result for `Clc1ccccc1N1CCN(CCc2cc(Cl)c3nc[nH]c3c2)CC1` reads above 1000 nM.
